Published values gathered from unrelated publications.
Target: Glycogen synthase kinase-3 beta (GSK3B, Homo sapiens, UniProt P49841)
Mode: inhibitor

SMILES | observed | technique | cell line | tested at | inhibition [%]
O=C1CN(/N=C/c2ccc(-c3ccc([N+](=O)[O-])cc3)o2)C(O)=N1 | enzyme activity | ADP detection | – | 100 µM | 31.2
CCN(CC)CCNC(=O)c1c(C)[nH]c(/C=C2\C(=O)Nc3ccc(F)cc32)c1C | enzyme activity | – | – | 0.3 µM | -4
CN1CC(Oc2cnc(C#N)cc2-c2ccn3nc(NC(=O)C4CC4)cc3c2)C1 | enzyme activity | – | – | 1 µM | -8
Cc1nc(-c2ccc(OCC(C)C)c(C#N)c2)sc1C(=O)O | enzyme activity | ADP detection | – | 100 µM | 66.9
COc1cc2ncnc(Nc3ccc(Oc4ccccc4)cc3C)c2cc1OC | enzyme activity | – | – | 1 µM | -2
CS(=O)(=O)Nc1cccc(-c2csc(NC(=O)CSc3nc4nccnc4c(=O)n3CCc3ccccc3)n2)c1 | enzyme activity | – | – | 10 µM | 2
COc1cc(-c2coc3cc(OC)c(OC)c(OC)c3c2=O)cc(OC)c1OC | enzyme activity | ADP detection | – | 100 µM | 3
CCCCNc1ncc2c(-c3ccc(F)cc3)nn(C[C@H]3CC[C@H](N)CC3)c2n1 | target engagement in cells | chemoproteomics | – | 20 mM | 4.2
CC/C(=N\NC(=O)NCc1cccc(O)c1)c1ccc(O)c(C)c1O | enzyme activity | – | – | 0.1 µM | 8.6
CSc1nc(C)c(-c2ccnc(Nc3ccc(N4CCOCC4)cc3)c2)[nH]1 | enzyme activity | – | – | 10 µM | 5.7
CN(C)C1CCN(CC#Cc2nn(C3CCCC3)c3nc(NCc4ccccc4)ncc23)C1 (centres unmarked) | enzyme activity | FRET | – | 1 µM | -1
CNc1cc(Oc2cc(C(=O)Nc3cc(N4CCN(C)CC4)cc(C(F)(F)F)c3)ccc2C)ncn1 | target engagement in cells | chemoproteomics | Huh-7 | 1 µM | -17.6
CCCS(=O)(=O)Nc1ccc(F)c(C(=O)c2c[nH]c3ncc(-c4ccc(Cl)cc4)cc23)c1F | enzyme activity | – | – | 1 µM | < 20
COc1ccc(-c2nc3ccc(C4=NNC(=O)CC4C)cc3[nH]2)cc1 (centres unmarked) | enzyme activity | ADP detection | – | 100 µM | 21.5
